Screening data (PubChem)
S1P3 antagonist = antagonists of human S1P3 receptor | Q99500 | CHO S1P3 NFAT-BLA reporter, FRET fluorescence, antagonist mode | inhibition, % at 4.98 µM | 0.27% of 170,000 active;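 active = inhibition above the plate cutoff, the mean inhibition of test wells on that plate plus 3 SD, cut at about 28% in these data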;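 also: cells challenged with S1P at its EC80 of 0.8 µM; blue over green emission ratio from cleaved BLA substrate after 4 h stimulation; 0% = S1P-stimulated wells and 100% = unstimulated DMSO-only wells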
L major viab = reduces viability of Leishmania major promastigotes; resazurin fluorescence viability; inhibition, % at 10 µM; 9% of 200,000 active; AID 1063; in the data active = inhibition above about 50%;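 also: promastigotes grown with compound for 44 hours at 28 °C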
S1P4 antagonist = antagonists of human S1P4 receptor | inhibition, % at 4.98 µM | 0.26% of 220,000 active | S1P4-expressing cells, antagonist mode, reporter read-out | O95977; in the data active = inhibition above about 29%;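 also: 0% = wells stimulated with agonist and 100% = vehicle wells without agonist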
Mdm2 ligase inh = Mdm2 E3 ligase (human) inhibition | Q00987 | cell-based MDM2 ubiquitination luciferase reporter, 2 h; 0 = plate control, 100 = twice control, blank-subtracted | signal enhancement, % at 5 µM | 0.11% of 210,000 active | AID 1230;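 active = signal enhancement of 30% or more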;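 also: luminescence tracks abundance of the self-degrading MDM2-luciferase fusion protein; higher signal means inhibition of MDM2 E3 ligase activity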
Target sequence (Q00987 whole entry, looked up, the tested form may be a part): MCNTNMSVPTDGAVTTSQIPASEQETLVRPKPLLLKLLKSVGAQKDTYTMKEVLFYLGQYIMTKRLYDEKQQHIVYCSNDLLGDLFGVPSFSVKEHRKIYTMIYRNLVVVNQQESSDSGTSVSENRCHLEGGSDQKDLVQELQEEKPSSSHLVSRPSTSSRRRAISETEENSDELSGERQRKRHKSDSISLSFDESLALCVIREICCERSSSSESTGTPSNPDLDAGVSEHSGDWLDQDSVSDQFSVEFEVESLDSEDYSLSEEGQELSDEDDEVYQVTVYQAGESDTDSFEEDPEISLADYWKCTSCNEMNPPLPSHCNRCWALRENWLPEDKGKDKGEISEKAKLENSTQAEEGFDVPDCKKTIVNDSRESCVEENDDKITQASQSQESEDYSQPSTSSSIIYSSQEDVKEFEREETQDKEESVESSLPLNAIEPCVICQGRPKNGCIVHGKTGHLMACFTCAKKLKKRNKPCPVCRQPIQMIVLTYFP
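Timing – 2 h compound exposure at 37 °C · Assay system – mammalian cells stably expressing self-ubiquitinating, self-degrading MDM2 E3–luciferase fusion · Amount – 2000 cells seeded into each well · Measure – % luminescence enhancement versus blank-corrected plate control mean · Measured by – SteadyLite luminescence, 15 min reagent step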
S1P4 ag = activates the human S1P4 receptor; S1P4-expressing cell line, agonist reporter assay; activation, % at 4.98 µM; 0.35% of 220,000 active; AID 1509; in the data active = activation above about 11%;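 also: 0% = DMSO vehicle and 100% = reference agonist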
* = called active by the depositor; · = no result given. This excerpt belongs to a sample that is enriched for hits.

SMILES	S1P3 antagonist	L major viab	S1P4 antagonist	Mdm2 ligase inh	S1P4 ag
Cc1nn2c(-c3cccc(NC(=O)CSc4nc5ccccc5o4)c3)nnc2c2ccccc12	20	12	1	-6	-2
CCC1CCCCN1S(=O)(=O)c1ccc(C(=O)Nc2nnc(-c3ccccc3Cl)o2)cc1 (configuration not stated)	-63	99*	-15	-1	-4
COc1ccc2[nH]c3c(=O)n(Cc4ccc(C(=O)N5CCCC5)cc4)c(=S)[nH]c3c2c1	1	-7	2	-8	-1
CCCCOP(=O)(OCCCC)C1(NS(=O)(=O)c2ccccc2)C=CC(=O)c2ccccc21 (configuration not stated)	·	100*	-4	-4	2
Cc1cc(C)c(O)c(-c2cc(C(=O)Nc3c(C)n(C)n(-c4ccccc4)c3=O)[nH]n2)c1	6	·	15	5	-2
CN1CCN(S(=O)(=O)c2ccc(Oc3ccc(F)c(Cl)c3)nc2)CC1	-12	-8	-20	-8	2
COc1cccc(-c2nnc(-c3ccc(C(F)(F)F)cc3)o2)c1OC	·	-3	-17	·	1
Cc1cccc(N2C(=O)CC(N3CCN(c4cccc(C(F)(F)F)c4)CC3)C2=O)c1 (configuration not stated)	25	-6	0	-13	2
COc1ccccc1NS(=O)(=O)c1cc([N+](=O)[O-])ccc1N/N=C/c1c[nH]c2ccccc12	·	34	-17	-18	-1
CC(=O)c1ccc(N2CCN(C(=O)c3ccco3)CC2)c(F)c1	5	-5	-4	18	-2
COc1ccc(CCN2C(=O)CC(NNC(=O)c3ccccc3Br)C2=O)cc1OC (configuration not stated)	-14	56*	-4	-6	-2
Clc1ccc(SCCCCN2CCOCC2)cc1	9	97*	-16	-7	1
O=C(Nc1nc(-c2ccccn2)cs1)c1ccco1	-5	100*	1	1	0
CCOC(=O)C1CC(C)=C(C)CC1C(=O)O (configuration not stated)	-8	·	-8	-2	0
COc1ccc2c(c1)c(C(O)CN1CCN(Cc3ccc4c(c3)OCO4)CC1)c(C)n2C (configuration not stated)	27	12	-28	-11	-2
CC(NC(=O)c1cn(C(C)c2ccccc2F)nn1)c1ccncc1 (configuration not stated)	-4	-2	9	-43	-1
COc1ccc2[nH]c3c(N4CCN(Cc5ccc6c(c5)OCO6)CC4)ncnc3c2c1	·	56*	-1	-21	2
CC(C)=CCC/C(C)=C/CCC(C)NCCN1CCNCC1 (configuration not stated)	-13	101*	12	-8	0
O=C(N/N=C/c1ccco1)c1cccc([N+](=O)[O-])c1	5	-10	4	10	-1
CC(=O)c1cccc(N=c2scc(-c3ccc(S(=O)(=O)N4CCOCC4)cc3)n2CCO)c1	8	95*	-25	-7	0
c1cnc2ccc(C(c3nnnn3C3CCCCC3)N3CCN4CCCC4C3)cc2c1 (configuration not stated)	·	72*	6	-3	6
COc1ccc(NC(=O)c2nn(C)cc2[N+](=O)[O-])cc1	-13	·	10	-11	0
CCOc1ccc(S(=O)(=O)N/N=C2/CC(c3ccccc3)Oc3ccccc32)cc1 (configuration not stated)	·	50*	19	-5	4
CC(=O)Nc1ccc(NC(=O)c2ccc(NS(=O)(=O)c3cc(C(C)(C)C)cc(C)c3C)cc2)cc1	-16	52*	-17	-2	0
CSc1nnc2c(n1)OC(C1CC=C(C)CC1)Nc1ccccc1-2 (configuration not stated)	45	·	·	·	·
SMILES	S1P3 antagonist	L major viab	S1P4 antagonist	Mdm2 ligase inh	S1P4 ag
COc1cccc(/C=N/n2nnc3c(cnn3-c3ccccc3)c2=O)c1	·	0	-20	4	-1
O=C(CSc1ccc(Cl)cc1)NCC1CCCO1 (configuration not stated)	·	-1	-9	-7	1
Cc1ccccc1OCCCCCn1ccnc1	-32	100*	13	-9	0
CC1CCCN(C(C(=O)NC2CCCCC2)c2cc3c(cc2[N+](=O)[O-])OCO3)C1 (configuration not stated)	11	95*	-21	-3	1
CC(C)CC(=O)Nc1cccc(C(=O)Nc2ccccc2C(=O)O)c1	·	-12	1	-8	1
CN(C)CCOc1nc(-c2ccccc2)nc2c1oc1ccccc12	-52	100*	-20	13	-1
